In ChEMBL document CHEMBL1138856, “Synthesis and anti-human immunodeficiency virus activity of 4'-branched (+/-)-4'-thiostavudines” (J Med Chem, 2006):

Assays:
[1] = tested on: Human immunodeficiency virus 1; test: Antiviral activity against HIV1 3B in MT4 cells by MTT assay; type: functional, organism-based
[2] = Cytotoxicity against MT4 cells MTT assay; type: cell-based; conditions: human
How it was run: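 Mock-infected MT-4 cells were cultured with various compound concentrations in parallel with the antiviral assay (4 days, 37 °C). Viability was read by MTT. The value is the concentration reducing viability by 50%.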

[3] = Human immunodeficiency virus 1, 3B, MT4

For `C#C[C@@]1(CO)C=C[C@H](n2cc(C)c(=O)[nH]c2=O)S1` (racemic), the EC50 ([1]; mt4) was 0.74 µM.
In the case of `Cc1cn([C@H]2C=CC(CO)(CO)S2)c(=O)[nH]c1=O` (racemic), the CC50 [2] is reported as > 100 µM and the EC50 [1, 3] is reported as > 100 µM.
With `COC(=O)[C@@]1(CO)C=C[C@H](n2cc(C)c(=O)[nH]c2=O)S1` (racemic) the CC50 [2] was > 100 µM and the EC50 [1, 3] was > 100 µM.
In the case of `Cc1cn([C@H]2C=C[C@@](C#N)(CO)S2)c(=O)[nH]c1=O` (racemic), the CC50 [2] is reported as > 100 µM and the EC50 [1, 3] is reported as 7.6 µM.
With `Cc1cn([C@H]2C=C[C@](CO)(C(N)=O)S2)c(=O)[nH]c1=O` (racemic) the CC50 [2] was > 100 µM and the EC50 [1, 3] was > 100 µM.
For `C=C[C@@]1(CO)C=C[C@H](n2cc(C)c(=O)[nH]c2=O)S1` (racemic), the CC50 [2] was > 100 µM and the EC50 [1, 3] was > 100 µM.
For `C#C[C@@]1(CO)C=C[C@H](n2cc(C)c(=O)[nH]c2=O)S1` (stereo in doubt; (+)-29), the CC50 [2] was > 100 µM and the EC50 ([1]; mt4) was > 20 µM.
For `C#C[C@@]1(CO)C=C[C@H](n2cc(C)c(=O)[nH]c2=O)S1` (stereo in doubt; (-)-29), the EC50 ([1]; mt4) was 0.37 µM.
In the case of `C#C[C@@]1(CO)C=C[C@H](n2cc(C)c(=O)[nH]c2=O)O1` [CENSAVUDINE], the CC50 [2] is reported as > 100 µM and the EC50 [1, 3] is reported as 0.06 µM.
For `Cc1cn([C@H]2C=C[C@@H](CO)O2)c(=O)[nH]c1=O` [STAVUDINE], the CC50 [2] was > 100 µM and the EC50 [1, 3] was 0.51 µM.
